# Compound activity as filed in PubChem.
# KCNK9 block: KCNK9 potassium channel inhibitors, primary screen, HEK293 cells, thallium flux; Potassium channel subfamily K member 9 (Homo sapiens), Q9NPC2; FluxOR thallium flux fluorescence; hits give low values; B-score at 10 µM; 1.2% of 310,000 active;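 active = ratio B-score over 3 SD below the library mean, with starting fluorescence within 5 SD of its mean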;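 note: negative B-score means less thallium flux so channel inhibition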
# Cl transport mod: KCC2 cotransporter modulators, thallium flux, primary screen, cell-based, HEK293 KCC2, FluoZin-2 fluorescence, MLSMR. Solute carrier family 12 member 5 (Homo sapiens), Q9H2X9. KCC2 cells, thallium flux FluoZin-2 fluorescence. B-score of Tl+ flux slope (higher = more flux/activation; lower = inhibition) at 10 µM. 2.2% of 190,000 active. AID 1456, 2008;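 active = thallium flux slope and its plate-corrected score both differing from the plate sample mean at a set confidence after two filtering rounds, in either direction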;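 note: slope of fluorescence scaled to starting intensity during 10 to 20 s after thallium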
# KCNK3 inh: human KCNK3 channel inhibitors, primary screen, CHO cells, FluxOR thallium flux, B-score | Potassium channel subfamily K member 3 (Homo sapiens), O14649 | FluxOR fluorescence; hits give low values | B-score at 10 µM | 0.84% of 340,000 active | AID 602410, 2012;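 active = B-score under library mean minus 4 SD, starting fluorescence ratio at most library mean plus 5 SD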;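 note: more negative B-score means stronger inhibition of thallium flux through KCNK3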
# Target sequence (O14649 whole entry, looked up): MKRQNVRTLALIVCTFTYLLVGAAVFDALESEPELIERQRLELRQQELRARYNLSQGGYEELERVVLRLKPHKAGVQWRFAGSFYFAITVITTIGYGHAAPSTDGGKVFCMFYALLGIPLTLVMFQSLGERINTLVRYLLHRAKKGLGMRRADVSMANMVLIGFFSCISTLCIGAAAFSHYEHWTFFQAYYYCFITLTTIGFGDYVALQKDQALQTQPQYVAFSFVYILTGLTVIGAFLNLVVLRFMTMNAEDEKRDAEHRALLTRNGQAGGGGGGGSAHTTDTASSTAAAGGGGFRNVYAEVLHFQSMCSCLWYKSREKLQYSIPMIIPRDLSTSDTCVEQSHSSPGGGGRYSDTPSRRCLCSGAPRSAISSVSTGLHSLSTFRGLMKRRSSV
# hERG protect: hERG rescue from dofetilide block, primary screen, cell-based, CHO-hERG, FluxOR thallium flux, dofetilide IC70 | dofetilide IC70 present | activation (rescue from dofetilide block), less the hit threshold, % at 10 µM | 0.51% of 310,000 active;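 active = activation above the mean of controls blocked by dofetilide plus 5 SD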;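 note: thallium influx through hERG after potassium depolarization seen as dye fluorescence rise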
# KCNQ1 pot: potentiators or activators of KCNQ1 channel, primary screen, cell-based, thallium flux, high-throughput; Potassium voltage-gated channel subfamily KQT member 1 (Homo sapiens), P51787; CHO-K1 KCNQ1, thallium flux FluxOR fluorescence; hits give high values; B-score at 10 µM; 0.35% of 310,000 active; AID 2648, 2010;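 active = fluorescence ratio B-score, a plate-corrected score, at least three library SD, with initial intensity B-score within 5 SD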
#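 Material: CHO-K1 cells stably expressing KCNQ1. Medium: assay buffer for compound exposure, DMSO matched across wells. Reagent: K+/Tl+ depolarizing stimulus. Compound dosing: single-concentration screen. Times: 37 °C overnight plating, 90-min dark dye load, 20-min compound pretreatment. Technique: FluxOR Tl+ flux fluorescence.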
# KCNQ1 block: inhibitors of human KCNQ1 channel, primary screen, cell-based, thallium flux, high-throughput; Potassium voltage-gated channel subfamily KQT member 1 (Homo sapiens), P51787; CHO-K1 KCNQ1, FluxOR thallium flux fluorescence; hits give high values; B-score at 10 µM; 1.3% of 310,000 active; AID 2642, 2010;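 active = compounds whose thallium flux B-score, printed positive for inhibition, exceeds three library SD while starting fluorescence stays within three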;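 note: channel opened by potassium depolarization with thallium stimulus after 20 min compound exposure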
# * marks the source's active call; other numbers are inactive results; i = inactive; . = no result given. Shown are actives, neighbours in structure and some others; about 4.1% of the full set was active somewhere.
SMILES,KCNK9 block,Cl transport mod,KCNK3 inh,hERG protect,KCNQ1 pot,KCNQ1 block
CCCCN(C)C(=O)CCCCn1c(=O)[nH]c2cc(OCC)c(OCC)cc2c1=O,i,-1.42,i,47.8*,i,i
Cc1sc(NC(=O)c2cccs2)c(C(=O)OC(C)C)c1C,i,0.796,i,-4.5,i,i
COc1ccc(OCC(=O)N2CCC(Cc3ccccc3)CC2)cc1,i,.,i,-13.2,i,i
COc1ccc(-c2csc(NC(=O)COc3ccc(N(C)S(=O)(=O)c4ccc(C)cc4)cc3)n2)cc1,-8*,-0.0283,i,-10.8,i,i
Cc1ccc(NC(=O)Cn2c(O)c(N=NC(N)=S)c3ccccc32)cc1,i,.,i,-2.6,i,i
Cc1c(C(=O)Nc2ccccc2[N+](=O)[O-])csc1-c1ccccc1,-6.69*,-0.354,i,-16.4,i,i
Cc1cccc[n+]1CC(=O)c1ccc2c(c1)OCCO2,i,-0.0662,i,-5.5,i,i
Cc1ccc(-c2csc(NC(=O)COc3ccc(N(C)S(=O)(=O)c4ccc(C)cc4)cc3)n2)cc1,i,0.641,i,-11.7,i,i
COc1ccc(CCn2c(-c3ccccc3)nc3c(c(=O)c4ccccc4n3C)c2=O)cc1,i,-0.528,.,-1.5,i,i
Cc1ccc(C(=O)Nc2cccc(-c3cn4ccccc4n3)c2)cc1,i,0.0585,i,-1.4,i,i
CC(=O)c1cccc(NC(=O)N2CCC(NC(=O)C34CC5CC(CC(C5)C3)C4)CC2)c1,i,-1.35,i,-13.4,i,i
COC(=O)c1ccc(C2C(C#N)=C(N)Oc3cc(O)ccc32)cc1 (centres undefined),i,.,i,61.5*,i,i
Cc1ccc(-c2cn(-c3ccccc3)c3[n+]2CCCS3)cc1,i,0.174,i,-20.0,i,i
COC(=O)c1cc(=O)n(Cc2ccco2)c(=Nc2ccc(F)c(Cl)c2)s1,i,.,i,-5.5,i,7*
Cc1cc(/C=N/n2cnnc2)c(C)n1-c1cc(Cl)ccc1Cl,i,-0.858,i,-6.8,12*,i
O=C(COc1ccc(C(=S)N2CCCC2)cc1)Nc1ccc(F)cc1,i,.,i,-9.5,i,i
CCOC(=O)c1ccc(Oc2nc(NC(C)(C)C)nc(N(C)C)n2)cc1,i,.,i,-2.4,27*,i
Cc1ccc(C(=O)NC(=S)Nc2ccc(Oc3ccc(Cl)cc3)cc2)cc1,i,1.91,i,-2.3,i,i
CN(C(=S)NC(=O)c1ccccc1)C1CCCCC1,i,.,i,15.1*,11*,i
CC(C)(C)NC(=S)NNC(=O)[C@H]1C[C@@H]1c1ccccc1,i,0.0262,i,-8.1,i,i
CC(Oc1ccc(Cl)cc1Cl)c1ccnc2nc(N3CCOCC3)nn12 (centres undefined),i,-1.81,i,-14.6,i,i
Cn1nc(C(F)(F)F)c(CN2CC(C)(C)C2=O)c1N1CCOCC1,i,0.454,i,5.0*,i,i
COc1cc(C)c(C(C)C)cc1S(=O)(=O)NC1CC(C)(C)NC(C)(C)C1,i,.,i,5.7*,i,i
O=C1C(=O)N(CCN2CCOCC2)C(c2cccnc2)/C1=C(/O)c1ccc(Cl)cc1 (centres undefined),i,2.14,i,5.5*,i,i
CCOC(=O)N1CC=C2C(C#N)=C(N)C(C#N)(C#N)[C@H](c3ccc(OCC)c(OCC)c3)[C@H]2C1,i,-0.153,i,-9.3,i,i
SMILES,KCNK9 block,Cl transport mod,KCNK3 inh,hERG protect,KCNQ1 pot,KCNQ1 block
CCCNC(=O)c1nnsc1S(=O)(=O)c1ccc(Cl)cc1,.,-0.799,-9.13*,.,.,.
CCNc1ccc(C(=O)N/N=C/c2c(C)nn(-c3ccccc3)c2N2CCCC2)cc1[N+](=O)[O-],i,-2.04,i,-6.8,i,6*
CCOC(=O)c1sc(NC(=O)Nc2ccccc2)cc1C,i,-0.317,i,-18.2,i,6*
Cc1cccc(Nc2nc(-c3ccncc3)cs2)c1,i,-1.82,i,-8.6,i,i
CC(=O)c1ccc(-c2cccs2)s1,i,0.28,i,0.8,i,i
O=C(Nc1ccccc1Cl)c1cccc(NC(=O)C2CCCC2)c1,-6.92*,.,i,-11.7,i,i
COc1ccc(C(=O)CCS(=O)(=O)c2ccc(F)cc2)cc1OC,i,.,i,-15.3,24*,i
COc1ccc(-c2csc(NC(=O)c3cc(=O)c4ccccc4o3)n2)cc1OC,i,0.327,i,-16.3,i,i
CCc1cc2ccc(C)cc2nc1SCC(=O)NNC(=O)c1ccco1,i,3.05*,i,-2.6,i,i
CC(C)c1ccc(C2C3=C(CC(C)(C)CC3=O)NC3=C2C(=O)c2ccccc23)cc1 (centres undefined),i,-0.443,i,-6.6,i,11*
Cc1nc(SCC(=O)NC(=O)NCc2ccco2)nc(C)c1C,i,0.104,i,6.7*,i,i
CCOC(=O)CNC(=O)OC1CCN2Cc3ccccc3N=C12 (centres undefined),i,.,i,-2.0,i,i
CC(C)CSc1nc(N2CCOCC2)c2c(c1C#N)CC(C)(C)SC2,.,.,i,.,.,.
CCn1c(COc2ccc(=O)n(-c3ccccc3)n2)nnc1SCc1ccc(OC)cc1,i,.,i,-7.5,i,i
COc1cccc(CN2CCN(Cc3cc4ccccc4[nH]3)CC2CCO)c1 (centres undefined),i,-0.084,i,-10.2,13*,i
S=C(Nc1ccccc1)Nc1nc2ccccc2n1CCOc1ccc(Cl)cc1,i,3.05,i,-0.1,i,i
